≈ marks a conversion by molar mass, not a printed value. Calls of active or inactive are those of the source. The calls are words filed in the database; no cut-off is given here.
Key:
Klebsiella pneumoniae [1] = assay: Antimicrobial activity against Klebsiella pneumoniae ATCC 700603 at 128 uM after 24 to 48 hrs by two-fold broth microdilution method; format: functional, organism-based
Summary of the method: (§1)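 Antibacterial microdilution in CAMH, inoculum 0.5 McFarland diluted in saline/CAMH, 35 °C for 18 h, with further reads at 24 and 48 h. Activity is scored at the maximum tested concentration, 128 µM. Triplicate.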

Staphylococcus aureus [2] = assay: Antimicrobial activity against Staphylococcus aureus ATCC 29213 at 128 uM after 24 to 48 hrs by two-fold broth microdilution method; format: functional, organism-based; summary of the method: as §1
Enterococcus faecalis [3] = assay: Antimicrobial activity against Enterococcus faecalis ATCC 29212 at 128 uM after 24 to 48 hrs by two-fold broth microdilution method; format: functional, organism-based; summary of the method: as §1
Enterobacter cloacae [4] = assay: Antimicrobial activity against Enterobacter cloacae ATCC 23355 at 128 uM after 24 to 48 hrs by two-fold broth microdilution method; format: functional, organism-based; summary of the method: as §1
Escherichia coli [5] = assay: Antimicrobial activity against Escherichia coli ATCC 25922 at 128 uM after 24 to 48 hrs by two-fold broth microdilution method; format: functional, organism-based; summary of the method: as §1
Serratia marcescens [6] = assay: Antimicrobial activity against Serratia marcescens ATCC 14576 at 128 uM after 24 to 48 hrs by two-fold broth microdilution method; format: functional, organism-based; summary of the method: as §1
Candida albicans [7] = assay: Antimicrobial activity against Candida albicans ATCC 537Y at 64 uM after 48 hrs by two-fold broth microdilution method; format: functional, organism-based
Summary of the method: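 Single top concentration of the antifungal microdilution: RPMI 1640, inoculum 0.5 McFarland diluted in saline/RPMI, 35 °C for 48 h. Activity is judged at the highest tested level, 64 µM. Run in triplicate.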

Klebsiella pneumoniae [8] = assay: Antimicrobial activity against Klebsiella pneumoniae ATCC 700603 after 24 to 48 hrs by two-fold broth microdilution method; format: functional
Summary of the method: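 Two-fold serial dilutions in cation-adjusted Mueller–Hinton broth per CLSI M100-S2. Stocks in DMSO/CAMH 1:10 v/v. Range 2.0–128 µM. Inoculum set to 0.5 McFarland, then diluted in saline and CAMH. Incubated at 35 °C for 18 h. MIC is the lowest concentration with no visible growth. Plates also read at 24 and 48 h as sterility control. Triplicate.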

Staphylococcus aureus [9] = assay: Antimicrobial activity against Staphylococcus aureus ATCC 29213 after 24 to 48 hrs by two-fold broth microdilution method; format: functional
Enterococcus faecalis [10] = assay: Antimicrobial activity against Enterococcus faecalis ATCC 29212 after 24 to 48 hrs by two-fold broth microdilution method; format: functional
Enterobacter cloacae [11] = assay: Antimicrobial activity against Enterobacter cloacae ATCC 23355 after 24 to 48 hrs by two-fold broth microdilution method; format: functional
Escherichia coli [12] = assay: Antimicrobial activity against Escherichia coli ATCC 25922 after 24 to 48 hrs by two-fold broth microdilution method; format: functional
Serratia marcescens [13] = assay: Antimicrobial activity against Serratia marcescens ATCC 14576 after 24 to 48 hrs by two-fold broth microdilution method; format: functional
Candida albicans [14] = assay: Antimicrobial activity against Candida albicans ATCC 537Y after 48 hrs by two-fold broth microdilution method; format: functional
Summary of the method: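 Two-fold serial dilutions in RPMI 1640 per CLSI M27-A2. Stocks in DMSO/RPMI 1:20 v/v. Test range 1.0–64 µM. Inoculum set to 0.5 McFarland, then diluted in saline and RPMI 1640. Plates held at 35 °C for 48 h. MIC is the lowest concentration giving prominent growth reduction. Run in triplicate.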

Staphylococcus aureus [15] = assay: Antimicrobial activity against multidrug-resistant Staphylococcus aureus VISA3 […] by two-fold broth microdilution method; format: functional
Staphylococcus aureus [16] = assay: Antimicrobial activity against Staphylococcus aureus ATCC 29213 after 18 hrs by modified broth microdilution method; format: functional
Summary of the method: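 PGI90, the concentration giving 90% growth inhibition, fitted with an exponential growth curve from at least seven concentrations of the MIC assay. Inhibition % = [(Ac − Ap)/Ac] × 100 from A620 of drug-free control versus drug-treated culture. Checked by a modified broth microdilution (Phase 2).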

Compound: CC(=O)N1N=C(c2ccc(C(C)(C)C)cc2)OC1c1ccc([N+](=O)[O-])o1 (centres undefined)
- Activity (Klebsiella pneumoniae [1]): inactive
- Activity (Staphylococcus aureus [2]): inactive
- Activity (Enterococcus faecalis [3]): inactive
- Activity (Enterobacter cloacae [4]): inactive
- Activity (Escherichia coli [5]): inactive
- Activity (Serratia marcescens [6]): inactive
- Activity (Candida albicans [7]): inactive

Compound: CCCOc1ccc(C2=NN(C(C)=O)C(c3ccc([N+](=O)[O-])o3)O2)cc1 (centres undefined)
- Activity (Klebsiella pneumoniae [1]): inactive
- Activity (Staphylococcus aureus [2]): inactive
- Activity (Enterococcus faecalis [3]): inactive
- Activity (Enterobacter cloacae [4]): inactive
- Activity (Escherichia coli [5]): inactive
- Activity (Serratia marcescens [6]): inactive
- Activity (Candida albicans [7]): inactive

Compound: CCCc1ccc(C(=O)N/N=C/c2ccc([N+](=O)[O-])o2)cc1
- MIC (Klebsiella pneumoniae [8]): 64 µM (≈ 19.3 µg/mL)
- MIC90 (Klebsiella pneumoniae [8]): 74.8 µM (≈ 22.5 µg/mL)
- MIC (Staphylococcus aureus [9]): 2 µM (≈ 0.603 µg/mL)
- MIC90 (Staphylococcus aureus [9]): 2.56 µM (≈ 0.771 µg/mL)
- MIC (Enterococcus faecalis [10]): 64 µM (≈ 19.3 µg/mL)
- MIC90 (Enterococcus faecalis [10]): 73.2 µM (≈ 22.1 µg/mL)
- MIC90 (Enterobacter cloacae [11]): 69.8 µM (≈ 21 µg/mL)
- MIC (Escherichia coli [12]): 64 µM (≈ 19.3 µg/mL)
- MIC90 (Escherichia coli [12]): 69.8 µM (≈ 21 µg/mL)
- MIC (Serratia marcescens [13]): 64 µM (≈ 19.3 µg/mL)
- MIC90 (Serratia marcescens [13]): 66.3 µM (≈ 20 µg/mL)
- MIC (Candida albicans [14]): 32 µM (≈ 9.64 µg/mL)
- MIC90 (Candida albicans [14]): 42.1 µM (≈ 12.7 µg/mL)
- MIC (Staphylococcus aureus [15]): 2 µM (≈ 0.603 µg/mL)
- log(1/MIC>90) (Staphylococcus aureus [16]): 5.59

— ChEMBL document CHEMBL3259528, “Exploring 5-nitrofuran derivatives against nosocomial pathogens: synthesis, antimicrobial activity and chemometric analysis” (2014)
